M1 antag – antagonists of rat M1 muscarinic receptor | P08482 | 3.4% of 64,000 active | CHO-M1 cells, Fluo-4 calcium, ACh EC80 antagonist mode; hits give low values | B-score at 10 µM | AID 628;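 active = calcium fluorescence response, raw or row-and-column corrected B-score, differing from the plate sample mean either way at a set confidence level, mostly lower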
DAT uptake mod – changed human dopamine transporter uptake under cocaine IC80; LLC-PK1 hDAT cells, [14C]-dopamine uptake with cocaine IC80; actives deviate in either direction; B-score at 10 µM; 1.3% of 110,000 active; AID 449768;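 active = Z score or B-score, a plate-position-corrected score, falls beyond the plate's 99.7% confidence bounds, in either direction; inactive = both scores lie inside the 99.7% bounds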
BAP1 inh – human BAP1 deubiquitinase inhibition | Q92560 | recombinant BAP1, Ub-AMC hydrolysis fluorescence kinetic; hits give low values | calls only at 20 µM | 0.48% of 72,000 active;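 active = activity remaining at or below 50% of control, provided the compound also passes the data quality filters; inactive = the rest, including low values that fail the filters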
Target sequence (Q92560 whole entry, looked up): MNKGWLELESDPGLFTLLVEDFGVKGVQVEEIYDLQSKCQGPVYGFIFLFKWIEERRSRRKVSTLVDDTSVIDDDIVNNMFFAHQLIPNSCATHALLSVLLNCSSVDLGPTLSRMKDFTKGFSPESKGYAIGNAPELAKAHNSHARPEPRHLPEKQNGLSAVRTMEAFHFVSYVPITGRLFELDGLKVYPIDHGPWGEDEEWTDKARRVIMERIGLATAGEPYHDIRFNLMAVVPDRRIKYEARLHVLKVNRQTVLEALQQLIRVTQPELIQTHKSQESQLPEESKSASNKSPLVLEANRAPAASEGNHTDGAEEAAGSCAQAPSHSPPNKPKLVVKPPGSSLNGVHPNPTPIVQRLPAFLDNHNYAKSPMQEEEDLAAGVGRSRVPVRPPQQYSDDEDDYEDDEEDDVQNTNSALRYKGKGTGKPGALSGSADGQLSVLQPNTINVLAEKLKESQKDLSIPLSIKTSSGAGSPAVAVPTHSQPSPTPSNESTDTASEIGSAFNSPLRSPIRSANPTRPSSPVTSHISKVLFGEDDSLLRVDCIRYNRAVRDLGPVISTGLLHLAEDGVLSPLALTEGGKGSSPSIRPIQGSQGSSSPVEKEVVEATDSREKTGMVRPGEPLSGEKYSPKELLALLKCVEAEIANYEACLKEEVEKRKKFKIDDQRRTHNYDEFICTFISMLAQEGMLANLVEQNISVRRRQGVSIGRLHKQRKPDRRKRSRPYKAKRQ
M1 agonist – M1 muscarinic receptor agonism; CHO-M1 cells, Fluo-4 calcium fluorescence, agonist mode; hits give high values; B-score at 10 µM; 3% of 64,000 active;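 active = fluorescence rise, raw or as B-score row- and column-corrected plate score, outside the 99.7% band of its plate's samples, either direction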
D1 mod – D1 dopamine receptor (human) allosteric modulation; B-score at 10 µM; AID 641; 5.9% of 58,000 active; P21728; HEK293 D1, CRE-luciferase, dopamine EC30 potentiation; actives deviate in either direction;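 active = luminescence count or its row- and column-corrected plate score outside the 99.7% band of the plate's sample wells, on either side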
HEK293 NFkB inh – lowers PMA/ionomycin-induced NF-kB signal in HEK293 cells; HEK-293 NF-kB luciferase reporter, luminescence; inhibition, % at 3 µM; 0.21% of 62,000 active;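 active = inhibition above the mean of all tested compounds plus 3 SD, cut at about 40% in these data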
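Material: HEK-293 cells with stable firefly luciferase reporter driven by four HIV NF-kB elements / Also added: PMA plus ionomycin mix as NF-kB-activating stimulus / Compound dosing: 3 µM once, 0.30% DMSO / Times: 1 h pretreatment, 16 h stimulation, 37 °C / Signal: luminescence / Evaluation: per-plate % inhibition versus controls / Benchmarks: DMSO and 10 µM reference inhibitor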
M1 antag confirm – M1 muscarinic receptor (rat) antagonism, confirmed; CHO-M1 cells, Fluo-4 calcium, ACh EC80 antagonism; hits give low values; shares compounds with M1 antag; calcium response (max-min fluorescence) at 10 µM; 43% of 1,700 active;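 active = calcium response below the same-plate mean of wells given acetylcholine alone at its 80%-effect dose, minus 3 SD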
mGluR4 antag – acts on human mGluR4 in M1 antagonist selectivity test; AID 678; fluorescence response (max-min) at 10 µM; CHO-mGluR4 calcium flux, Fluo-4 fluorescence, glutamate EC80; hits give low values; shares compounds with M1 antag; 0.9% of 1,700 active;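 active = fluorescence response below the plate's average for near-maximal glutamate wells, less 3 SD of those wells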;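 note: raw unnormalized fluorescence span taken in the window right after glutamate addition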
A number is an active result; . = inactive; / = no result shown. Only some compounds are listed: those with a hit (about 7.2% of all), similar ones and a draw of the others.

SMILES | M1 antag | DAT uptake mod | BAP1 inh | M1 agonist | D1 mod | HEK293 NFkB inh | M1 antag confirm | mGluR4 antag
CCC(C)N(CCNC(=O)CC1Oc2ccc(C)cc2NC1=O)C1CCCCC1 (centres undefined) | -8.8 | . | . | . | . | . | 21 | .
Cc1cc(=O)n(C)c(=O)n1CCCCCN1CCCC1 | -1.63 | . | . | . | . | . | . | .
Cc1cc(NC(=O)COC(=O)c2c(C)nn(-c3ccccc3)c2C)no1 | . | . | . | . | . | . | / | /
CCc1c(C(=O)NC2CCCC2)csc1C | -2.24 | . | . | . | . | . | . | .
COC(=O)c1cc2ccsc2n1Cc1nc(-c2ccc(OC)cc2)oc1C | -5.47 | . | . | . | . | . | 474 | .
O=C(NCCCN1CCC(Cc2ccccc2)CC1)C1CC(=O)N(C2CCCC2)C1 (centres undefined) | -3.32 | . | . | . | . | . | 508 | .
CCOC(=O)N1CCN(C(=O)c2ccc3c(=O)n4c(nc3c2)CCCCC4)CC1 | -5.3 | . | . | . | . | . | 300 | .
CCOC(=O)c1cnc2ccccc2c1NCCO | -2.92 | . | / | . | . | . | 409 | .
CC(C)n1c(-c2ccco2)csc1=Nc1cccnc1 | -3.28 | . | . | . | . | . | 471 | .
Cc1onc(-c2ccccc2Cl)c1C(=O)Nc1nnc(C(C)C)s1 | -2.2 | . | . | . | / | . | 377 | .
Cc1cccc(Nc2ccccc2C(=O)OCC(=O)N2CCOCC2)c1C | -4.2 | . | . | . | . | . | . | .
Cc1ccc(-c2nnc3sc(C4COc5ccccc5O4)nn23)cc1 (centres undefined) | -3.4 | . | . | . | . | . | . | .
CC(C)(C)n1nc2c(c1NC(=O)c1cccc(C(F)(F)F)c1)CSC2 | / | / | . | / | / | / | / | /
Cc1ccc(N2C(=O)c3ccccc3C2Nc2ccccc2F)nc1 (centres undefined) | . | . | . | . | . | . | / | /
CCOc1ccc(C(=O)Nc2ccc3oc(-c4ccc5ccccc5c4)nc3c2)cc1[N+](=O)[O-] | / | / | . | / | / | / | / | /
COc1ccc(NC(=O)CSc2nnc(Cc3cccn3C)n2-c2ccc(OC)cc2)cc1 | . | . | . | . | . | . | / | /
COc1ccccc1CN1CCN(C(CC(C)C)c2nnnn2Cc2cccs2)CC1 (centres undefined) | -2.03 | . | . | . | . | . | 558 | .
COc1ccccc1C1C(C#N)=C(N)Oc2cc(C)n(CCCn3ccnc3)c(=O)c21 (centres undefined) | -2.6 | . | . | . | . | . | 379 | .
OC(COc1ccc(C2C=CCC2)cc1)CN1CCCCC1 (centres undefined) | -4.08 | . | . | . | . | . | 422 | .
Cc1ccc(C)c(NC(=O)c2cccnc2)c1 | / | / | . | / | / | / | / | /
COc1ccc(C(=O)N2CCN(C(=O)c3ccc(F)cc3)CC2)cc1OC | / | / | . | / | / | / | / | /
Brc1ccccc1OCCCCCN1CCCC1 | / | . | / | / | / | / | / | /
COc1ccc(CCNC(=O)Cn2nnc(-c3ccc(N4CCOCC4)cc3)n2)cc1OC | . | . | . | . | . | . | / | /
Cc1cccc(NC(=O)C2CCN(S(=O)(=O)c3cccs3)CC2)n1 | -2.95 | . | . | . | / | . | . | .
O=C(NC1CCCCC1)C1CCN(C(=O)NCc2ccccc2)CC1 | -1.39 | . | . | . | . | . | . | .
SMILES | M1 antag | DAT uptake mod | BAP1 inh | M1 agonist | D1 mod | HEK293 NFkB inh | M1 antag confirm | mGluR4 antag
CN1CC=C2C(C#N)=C(N)C(C#N)(C#N)C(c3ccsc3)C2C1 (centres undefined) | / | . | / | / | / | / | / | /
CCOC(=O)N1CCN(c2ccc(Cl)c(Cl)c2)CC1 | . | . | . | . | . | . | / | /
c1ccc(-c2nnc(N3CCN(c4ccccn4)CC3)c3ccccc23)cc1 | -4.83 | . | . | . | . | . | 358 | 171
CCCS(=O)(=O)N1CCCC(C(=O)NCCN2CCC(Cc3ccccc3)CC2)C1 (centres undefined) | -2.37 | . | . | . | . | . | . | .
O=[N+]([O-])c1cc(Cl)cc(C=Nc2ccc3oc(-c4cccc(I)c4)nc3c2)c1O | / | / | . | / | / | / | / | /
COC(=O)c1ccc(CSc2ccc3nnc(-c4cccc(F)c4)n3n2)o1 | -9.18 | . | . | . | . | . | 216 | .
Cc1ccc(N2C(=O)C(Cl)=C(Nc3c(C)n(C)n(-c4ccccc4)c3=O)C2=O)cc1 | -5.71 | . | . | . | . | . | 133 | .
O=C(Oc1ccc(OC(=O)N2CCCCC2)cc1)c1ccccc1 | -2.86 | . | . | . | . | . | 237 | .
CCn1c(CNc2ccc(F)cc2)nnc1SCCN1CCCCC1 | -3.27 | . | . | . | . | . | 570 | .
CN(C)c1ccc(C2C3C(=O)N(c4ccc(C(=O)O)cc4)C(=O)C3ON2c2ccccc2)cc1 (centres undefined) | -2.5 | . | . | . | . | / | 15 | .
Cn1c(=O)c(C(=O)Nc2cccnc2)c(O)c2ccccc21 | . | / | . | . | . | . | / | /
COC(=O)c1ccc(OCCOc2ccccc2)cc1 | / | . | / | / | / | / | / | /
CCOC(=O)N1CCC(NC(=O)C2CCN(S(=O)(=O)N3CCC(C)CC3)CC2)CC1 | . | . | . | . | . | . | / | /
Cc1cc(C(=O)NCC(=O)O)c(C)o1 | / | . | / | / | / | / | / | /
CC(=O)c1cc(C)ccc1OC(=O)c1cccc2nc(C)oc12 | -4.2 | . | . | . | . | . | . | .
Clc1ccc(CN2C3=NCCN3c3ccccc32)cc1Cl | -3.2 | . | . | . | . | . | 399 | .
O=C1CC(NCCc2ccc(Cl)cc2)C(=O)N1c1ccc(Br)cc1 (centres undefined) | / | / | . | / | / | / | / | /
CC(=O)c1ccc(C(C)(C)c2ccc(C(C)=O)s2)s1 | -2.59 | . | . | . | . | . | 518 | .
COc1ccc(C2C(C(=O)N3CCCCC3)c3ccccc3C(=O)N2C)cc1 (centres undefined) | . | . | / | . | . | . | / | /
COc1ccccc1CN1CCN(S(=O)(=O)c2ccccc2)CC1 | / | . | / | / | / | / | / | /
CC(C)CCn1c(SCC(=O)c2ccccc2)nc2c1c(=O)[nH]c(=O)n2C | . | . | . | . | . | . | / | /
COc1cccc(C(=O)Nc2c(C)ccc3nsnc23)c1 | / | / | . | / | / | / | / | /
Cc1ccc2c(c1)NC(=O)C(CC(=O)NCCCN1CCCCC1C)O2 (centres undefined) | . | . | . | . | . | . | / | /
COC(=O)c1ccccc1OC(=O)c1ccc(Br)o1 | -4.5 | . | . | . | . | . | . | .
CC(=O)OCc1c(COC(C)=O)[n+](=O)c2ccccc2n1[O-] | -2.62 | . | . | . | / | / | . | .
